In paper PMC9298314 (The Febs Journal, 2021):
Peptide text beside a SMILES is read from it.

Legend:
MDA‐MB‐231 [1] = assay: CellTiter‐Blue cell viability assay; format: cell-based, human; conditions: read-out: IC50 (µM) MDA‐MB‐231, 24 h, peptide 0.01 to 100 µM, serum‐free medium
Procedure, shortened: (§1)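 Cells were seeded per mL as follows: BT‑20, SKBR3 and Hs68 at 1.5×10⁵; BT‑474 at 3.0×10⁵; MCF 10A at 4.0×10⁵; MDA‑MB‑231 at 1.0×10⁵. After 24 h, wells were PBS‑washed twice and exposed to test compound in complete serum‑free medium for 24 h at 37 °C, 5% CO₂. CellTiter‑Blue was added for 3 h and fluorescence read at 560/590 nm. Untreated cells set 100%, 1% Triton X‑100 set 0%. IC50 came from a log(inhibitor)–normalized response fit, using independent cultures on different days.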

BT‐20 = assay: CellTiter‐Blue cell viability assay; format: cell-based, human; conditions: read-out: IC50 (µM) BT‐20, 24 h, peptide 0.01 to 100 µM, serum‐free medium
Procedure, shortened: as §1

BT‐474 = assay: CellTiter‐Blue cell viability assay; format: cell-based, human; conditions: read-out: IC50 (µM) BT‐474, 24 h, peptide 0.01 to 100 µM, serum‐free medium
Procedure, shortened: as §1

SKBR3 = assay: CellTiter‐Blue cell viability assay; format: cell-based, human; conditions: read-out: IC50 (µM) SKBR3, 24 h, peptide 0.01 to 100 µM, serum‐free medium
Procedure, shortened: as §1

MCF 10A = assay: CellTiter‐Blue cell viability assay; format: cell-based, human; conditions: read-out: IC50 (µM) MCF 10A, 24 h, peptide 0.01 to 100 µM, serum‐free medium
Procedure, shortened: as §1

Hs68 = assay: CellTiter‐Blue cell viability assay; format: cell-based, human; conditions: read-out: IC50 (µM) Hs68, 24 h, peptide 0.01 to 100 µM, serum‐free medium
Procedure, shortened: as §1

[2] = system: human red blood cells (RBCs); assay: Hemolytic activity; format: cell-based; conditions: 100 µM peptide, human RBCs 0.25% v/v in PBS pH 7.4, 24 h, 37 °C
Procedure, shortened: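 Blood spun 1000 g for 10 min at 4 °C and washed three times. RBCs held at 0.25% v/v in PBS pH 7.4 with a peptide series (0.01–100), 24 h at 37 °C with gentle agitation. After spinning 1000 g for 5 min at 4 °C, supernatant hemoglobin read at A415. PBS is 0% and 1% Triton X‐100 is 100%; melittin served as peptide control. % = (A − Aneg)/(Apos − Aneg) × 100.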

MDA‐MB‐231 [3] = assay: Internalization of CF‐labeled peptide, flow cytometry and confocal microscopy; format: cell-based, human; conditions: CF‐labeled peptide 1 µM, flow cytometry
Procedure, shortened: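 Cells seeded 5.0 × 10⁴ per well for 24 h, then washed. Exposed to CF‐labelled peptide (final 1) for 15, 60, 360 and 1440 min at 37 °C, 5% CO₂. Collected and washed; 10 000 cells read by flow cytometry, with autofluorescence subtracted. Duplicates on three independent days.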

Compound: C[C@H](NC(=O)[C@H](CCCCN)NC(=O)[C@H](Cc1ccc(O)cc1)NC(=O)[C@H](CCCCN)NC(=O)[C@H](CCCCN)NC(=O)[C@H](CCCCN)NC(=O)[C@H](Cc1ccc(O)cc1)NC(=O)[C@H](CCCNC(=N)N)NC(=O)[C@H](CCCCN)NC(=O)[C@@H](N)CCCCN)C(=O)N[C@@H](Cc1ccc(O)cc1)C(=O)N[C@@H](CCCCN)C(=O)N1CCC[C@H]1C(=O)N[C@@H](Cc1ccc(O)cc1)C(=O)N[C@@H](CCCCN)C(=O)N[C@@H](CCCCN)C(=O)N[C@@H](CCCCN)C(=O)N[C@@H](CCCCN)C(=O)N[C@@H](CCCCN)C(=O)N[C@@H](Cc1ccccc1)C(N)=O [vCPP0275] (H-KKRYKKKYKAYKPYKKKKKF-NH2)
- IC50 (MDA‐MB‐231 [1]): > 100 µM
- IC50 (BT‐20): 44.8 ± 1.1 µM
- IC50 (BT‐474): > 100 µM
- IC50 (SKBR3): 34 ± 1 µM
- IC50 (MCF 10A): > 100 µM
- IC50 (Hs68): > 100 µM
- H max (% hemolysis at the highest concentration tested) [2]: 14.6 ± 0.9%

Compound: CC(C)C[C@H](NC(=O)CNC(=O)[C@H](CC(C)C)NC(=O)[C@H](CC(C)C)NC(=O)[C@H](CCC(N)=O)NC(=O)[C@H](CCCNC(=N)N)NC(=O)[C@H](CC(C)C)NC(=O)[C@@H](NC(=O)[C@H](CC(C)C)NC(=O)[C@H](CCCNC(=N)N)NC(=O)[C@@H](N)CCCNC(=N)N)[C@@H](C)O)C(=O)NCC(=O)N[C@@H](CO)C(=O)N[C@@H](CCCNC(=N)N)C(=O)N[C@@H](CCCNC(=N)N)C(=O)N[C@@H](CCCNC(=N)N)C(=O)N[C@@H](CCCNC(=N)N)C(=O)N[C@@H](CCCNC(=N)N)C(=O)N[C@@H](CO)C(=O)N[C@@H](CCCNC(=N)N)C(N)=O [vCPP0769] (H-RRLTLRQLLGLGSRRRRRSR-NH2)
- IC50 (MDA‐MB‐231 [1]): 9 ± 0.1 µM
- IC50 (BT‐20): 3.5 ± 1.5 µM
- IC50 (BT‐474): 37.5 ± 1.7 µM
- IC50 (SKBR3): 21.1 ± 2 µM
- IC50 (MCF 10A): 55.4 ± 1.7 µM
- IC50 (Hs68): 53.4 ± 0.7 µM
- H max (% hemolysis at the highest concentration tested) [2]: 56.2 ± 1.5%

Compound: CF‐WRRRYRRWRRRRRWRRRPRR‐amide [CF‐vCPP2319]
- Fluorescence intensity decay with time, MDA‐MB‐231 (MDA‐MB‐231 [3]): decreases slowly during 24 h
